Screening data (PubChem BioAssay)
Cneo AK release – Cryptococcus neoformans cell lysis inducers, primary screen, AK release luminescence, single concentration; C. neoformans lysis, adenylate kinase release luminescence, 4 h; normalised: neutral wells 0, clomiphene wells 100; lysis activity, % at 15 µM; 0.2% of 360,000 active;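 active = mean lysis activity across replicates of at least 80%, whatever share of replicates individually reach that level; inactive = mean lysis activity below 80%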
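Material – log-phase Cryptococcus neoformans yeast cells · Input – 5 × 10^6 yeast cells/mL · Medium – fresh YPD growth medium · Doses – single compound concentration per well · Timing – static 4 h at 37 °C with compound, 1 h detection · Detection – adenylate kinase release luminescence · Read-out – signal increase indicating cell lysis · Control set – Clomiphene as positive lysis control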
SUMO Mot1 rescue – yeast Mot1-301 growth rescue at high temperature, primary screen, SUMOylation pathway inhibitor project, S. cerevisiae, ATP luminescence, 38.5C. growth rescue, % at 18.8 µM. S. cerevisiae Mot1-301 growth rescue; percent above DMSO median, 100 means doubled. 1% of 320,000 active;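 active = every valid replicate shows activation above 250% relative to neutral control wells; inactive = the rest, any valid replicate at or below 250%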
Efflux pump inh – inhibitors of Candida efflux pumps in yeast, primary screen, S. cerevisiae, Nile Red, multiplex; 0.44% of 330,000 active; S. cerevisiae Candida pump triplex; AID 485275, 2010; inhibition, % at 10 µM;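 active = plate passing quality check with inhibition over a set limit, or well fluorescence over plate mean plus 4 SD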;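 also: Nile Red retained in pooled yeast measured as flow cytometry median fluorescence; higher means more Nile Red kept so more efflux inhibition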
C2C12 statin – suppressors of statin myotoxicity in C2C12 myotubes, primary screen, cell-based, single point, plate reader. C2C12 myotubes + simvastatin, ATP luminescence, 48 h; scaled: DMSO 0, geranylgeraniol control 100. rescue of ATP level, % at 7.49 µM. 0.78% of 330,000 active. AID 602340, 2012;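 active = mean ATP rescue above about 67%, or every replicate alone reaching that limit, limit read from the data, passing the limit was not always enough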;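 also: myotubes were challenged with 10 µM simvastatin during compound exposure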
Large screens that a line does not name were inactive. This is a sample that favours compounds with a hit; in the whole collection about 1.8% have one here.

C[C@H](CO)N1C[C@H](C)[C@H](CN(C)Cc2ccncc2)Oc2ccc(NC(=O)c3ccncc3)cc2CC1=O	none (no result: SUMO Mot1 rescue, Efflux pump inh)
C[C@H](CO)N1C[C@H](C)[C@H](CN(C)Cc2ccc3c(c2)OCO3)Oc2ccc(NC(=O)CCCCCC(=O)Nc3ccccc3N)cc2CC1=O	C2C12 statin 103 (no result: SUMO Mot1 rescue, Efflux pump inh)
Cn1c2c(c(=O)n(C)c1=O)CN(Cc1ccc3c(c1)OCO3)CN2	C2C12 statin 112.5
O=C(NNc1ccccc1)C(=O)NNS(=O)(=O)c1ccc([N+](=O)[O-])cc1	SUMO Mot1 rescue 368 (no result: Cneo AK release, C2C12 statin)
COc1cccc(-c2onc3ccc(C(=O)/C=C/N(C)C)cc23)c1	none
O=C(C1CCOCC1)N1C[C@H]2[C@@H](c3ccccc31)[C@@H](CO)N2Cc1ccccc1Cl	Cneo AK release 100 (no result: SUMO Mot1 rescue, Efflux pump inh)
COc1ccc(C(=O)NC(C(=O)NCc2ccccn2)C(C)C)cc1 (stereo not given)	C2C12 statin 136
O=C1/C(=C/C=C/c2ccco2)SC(=S)N1NS(=O)(=O)c1ccccc1	Efflux pump inh 1.5 (no result: C2C12 statin)
CCOC(=O)C1=C(C)Nc2ccccc2N=C1NC(=O)c1cccc(S(=O)(=O)N(C)C)c1	C2C12 statin 111
COc1ccc(C(=O)N2CCC(n3nnc4cc(F)ccc43)CC2)cc1OC	none (no result: Cneo AK release, C2C12 statin)
Cc1ccc([N+](=O)[O-])cc1NC(=O)CSc1nncn1-c1ccccn1	none
COc1ccc(Br)c(Cn2c(C)c(C(=O)N(C)Cc3ccc(F)cc3)sc2=O)c1	none (no result: SUMO Mot1 rescue, Efflux pump inh)
Fc1ccccc1COc1ccc(-c2nnn(Cc3ccccc3F)n2)cc1	C2C12 statin 120
CC1(C)CC(=O)C2=C(C1)Oc1ncn(CCCO)c(=N)c1C2c1ccccc1 (stereo not given)	none
O=C(Nc1ccccn1)c1ccc(Cl)c(S(=O)(=O)N2CCOCC2)c1	none (no result: C2C12 statin)
Cc1ccc(-c2nc(CN(C)C(C3CC3)C3CC3)c(C)o2)cc1	SUMO Mot1 rescue 316.4
C[C@@H]1CCCCO[C@@H](CN(C)C(=O)c2ccccc2)[C@@H](C)CN([C@H](C)CO)C(=O)c2cc(NS(C)(=O)=O)ccc2O1	none (no result: SUMO Mot1 rescue, Efflux pump inh)
CCOCCCNc1nc2c(-c3ccccc3)nnn2c2ccccc12	C2C12 statin 88.3
CCCCN(C(=O)/C=C/c1ccco1)c1c(N)n(CCC)c(=O)[nH]c1=O	none
COCC(=O)Nc1cc(C(=O)Nc2ccccc2C)ccc1Cl	none
COC(=O)c1[nH]c2ccc(F)cc2c1NS(=O)(=O)c1ccc(OC)cc1	SUMO Mot1 rescue 348 (no result: Cneo AK release, C2C12 statin)
O=C(C1CC(c2ccccc2O)=NO1)N1CCCC1 (stereo not given)	none
O=C(Cn1c(=O)n(Cc2ccc(F)cc2)c(=O)c2ccccc21)NCC1CCCO1 (stereo not given)	none
COc1ccc(NC2CC(=O)N(c3cccc([N+](=O)[O-])c3)C2=O)cc1 (stereo not given)	none (no result: Cneo AK release)
COc1ccc(CNC(=O)CN(C)S(=O)(=O)c2ccc(Cl)cc2)cc1	SUMO Mot1 rescue 339
O=C(CSc1ccc(-c2ccccc2)nn1)NC1CCCC1	none
COc1ccc(C(=O)NCCS(=O)(=O)N2CCc3ccccc3C2)cc1	SUMO Mot1 rescue 530
O=C(CCCn1c(=S)[nH]c2cc3c(cc2c1=O)OCO3)N1CCN(c2ccc(Cl)cc2)CC1	none (no result: Cneo AK release, C2C12 statin)
CCC(CC)C(=O)c1c[nH]c(C(=O)NCC2CCCO2)c1 (stereo not given)	C2C12 statin 106.8
COc1ccc(NC(=O)C(NC(=O)c2ccc(=O)[nH]c2)c2ccccc2)cc1 (stereo not given)	none (no result: Cneo AK release, C2C12 statin)
O=C(CC1CC1)N1[C@H](CO)[C@H]2c3ccccc3N(S(=O)(=O)c3ccccc3)C[C@H]21	none (no result: SUMO Mot1 rescue, Efflux pump inh)
COc1ccc(CC(=O)Nc2cc(C)on2)cc1OC	C2C12 statin 111
O=S(=O)(NCC1CCN(S(=O)(=O)c2ccccc2)CC1)c1ccccc1	C2C12 statin 137
CC1(C)S[C@@H]2[C@H](NC(=O)COc3ccccc3)C(=O)N2C1C(=O)OCC1CCCCC1 (stereo not given in full)	SUMO Mot1 rescue 326.7
Cn1c(SCC(=O)NCC2CCCO2)ncc(C(=O)Nc2ccccc2)c1=O (stereo not given)	SUMO Mot1 rescue 418.1
O=C(COc1ccccc1)Nc1ccc(S(=O)(=O)N2CCCCCC2)cc1	none
COc1ccc(C#Cc2cnc3c(c2)C(=O)N([C@@H](C)CO)C[C@H](C)[C@@H](CN(C)C(=O)CC2CC2)O3)cc1	Cneo AK release 88 (no result: SUMO Mot1 rescue, Efflux pump inh)
CCc1ccc(CC(=S)N2CCOCC2)cc1	none
Cn1cccc1C(=O)C(=O)Nc1ccc(Cl)cc1	C2C12 statin 92.8
Cc1ccc(NC(=O)C/C(N)=N/O)cc1C	none
Nc1ccccc1Oc1ncc(C(F)(F)F)cc1Cl	SUMO Mot1 rescue 275
COc1cc(OC)c(C2=NOC(C(=O)N3CCCc4ccccc43)C2)cc1Cl (stereo not given)	C2C12 statin 135
COc1ccc(CN(C)C[C@@H]2Oc3ccc(NC(=O)Nc4ccc(F)cc4)cc3CC(=O)N([C@H](C)CO)C[C@H]2C)cc1	Cneo AK release 115 (no result: SUMO Mot1 rescue, Efflux pump inh)
COc1cc(OC)cc(C(=O)N2CCN(C(=O)c3cccs3)CC2)c1	none
Cc1ccc(N(Cc2cc3ccccc3[nH]c2=O)C(=O)c2cccs2)cc1C	C2C12 statin 101 (no result: SUMO Mot1 rescue)
C[C@H](CO)N1C[C@H](C)[C@@H](CN(C)Cc2ccc(Cl)c(Cl)c2)Oc2ccc(NC(=O)c3ccncc3)cc2CC1=O	C2C12 statin 132.8 (no result: SUMO Mot1 rescue, Efflux pump inh)
CC(=O)N1CCN(c2ccc(NC(=O)c3ccccc3)cc2)CC1	none
COc1ccc(NC(=O)Nc2ccc3c(c2)C(=O)N([C@H](C)CO)C[C@@H](C)[C@H](CN(C)S(=O)(=O)c2ccc(Cl)cc2)OCCCC[C@@H](C)O3)cc1	Cneo AK release 87.1 (no result: SUMO Mot1 rescue, Efflux pump inh, C2C12 statin)
CCOc1ccc(S(=O)(=O)N2CCC(C(=O)NCCc3ccc(S(N)(=O)=O)cc3)CC2)cc1	SUMO Mot1 rescue 271.3
Cc1ccc(OCC(=O)Nc2cc(-c3nn4c(C)nnc4s3)ccc2C)cc1	none
c1cnc2ccc(C(c3nnnn3C3CCCC3)N3CCN(c4nc5ccccc5s4)CC3)cc2c1 (stereo not given)	C2C12 statin 122.2
C/C=C/c1ccc([C@H]2[C@@H](CO)N3CCCCN(C(=O)Nc4ccc(OC)cc4)C[C@H]23)cc1	none (no result: SUMO Mot1 rescue, Efflux pump inh, C2C12 statin)
CCc1ccccc1NC(=S)NCCSc1ccc(Cl)cc1	none
O=C(O)Cn1c(O)c(C2=c3ccccc3=NC2=O)sc1=O	none
CCOC(=O)c1cn(-c2nc(-c3ccc(Cl)c(Cl)c3)cs2)c2c(F)c(N3CCOCC3)c(F)cc2c1=O	Efflux pump inh 1.6
N#Cc1cccc(C(=O)OCC(=O)N2CCCc3ccccc32)c1	none
COc1ccccc1NS(=O)(=O)c1cc(NC(=O)c2cc(=O)[nH]c3ccccc23)ccc1N1CCOCC1	none
COc1cccc(C(=O)Nc2cc(C(=O)NCCc3ccccc3)ccc2Cl)c1	none
C[C@@H]1CN([C@H](C)CO)C(=O)Cc2cc(NC(=O)c3ccncc3)ccc2O[C@H]1CN(C)Cc1ccc(Cl)c(Cl)c1	none (no result: SUMO Mot1 rescue, Efflux pump inh)
